Legend:
[1] = Inhibition of Cryptosporidium hominis DHFR-TS expressed in Escherichia coli
[2] = target: T1, Bifunctional dihydrofolate reductase-thymidylate synthase (Toxoplasma gondii, UniProt Q07422); assay: Inhibition of Toxoplasma gondii DHFR-TS
T1 sequence (Q07422 whole entry): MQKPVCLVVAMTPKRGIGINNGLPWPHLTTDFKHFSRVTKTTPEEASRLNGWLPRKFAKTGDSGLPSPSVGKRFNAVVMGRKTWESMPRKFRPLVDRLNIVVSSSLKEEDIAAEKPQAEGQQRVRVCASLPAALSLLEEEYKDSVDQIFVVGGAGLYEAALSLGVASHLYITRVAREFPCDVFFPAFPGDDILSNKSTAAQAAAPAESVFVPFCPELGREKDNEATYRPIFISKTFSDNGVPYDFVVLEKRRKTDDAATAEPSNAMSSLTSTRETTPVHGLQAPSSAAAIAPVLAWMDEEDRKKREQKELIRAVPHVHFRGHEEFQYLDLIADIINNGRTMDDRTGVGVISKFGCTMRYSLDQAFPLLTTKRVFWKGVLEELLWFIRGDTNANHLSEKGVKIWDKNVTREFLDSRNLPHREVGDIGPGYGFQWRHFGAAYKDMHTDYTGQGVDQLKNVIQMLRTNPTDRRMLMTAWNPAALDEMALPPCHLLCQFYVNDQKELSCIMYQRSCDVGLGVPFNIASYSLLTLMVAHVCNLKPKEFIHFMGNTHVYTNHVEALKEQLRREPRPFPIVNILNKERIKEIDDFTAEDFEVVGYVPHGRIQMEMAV

[3] = test system: Cryptosporidium hominis; assay: Ligand efficiency at Cryptosporidium hominis DHFR-TS
Outline: (§1)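 Computed from the enzyme IC50 substituted for Kd: ΔG = (1.99 cal K^-1 mol^-1)(300 K)(ln IC50)(0.001 kcal/cal), divided by the number of non-hydrogen atoms.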

[4] = target: T2, Bifunctional dihydrofolate reductase-thymidylate synthase (Toxoplasma gondii) (UniProt Q07422); assay: Ligand efficiency at Toxoplasma gondii DHFR-TS; outline: as §1
T2 sequence (whole entry): T1 sequence (Q07422 whole entry)

[5] = test system: Cryptosporidium hominis; assay: Ligand efficiency at Cryptosporidium hominis DHFR-TS relative to TMP
[6] = target: T2, Bifunctional dihydrofolate reductase-thymidylate synthase (Toxoplasma gondii); assay: Ligand efficiency at Toxoplasma gondii DHFR-TS relative to TMP

Row | Structure (SMILES) | IC50 [1] [µM] | IC50 [2] [µM] | Activity [3] | Activity [4] | Activity [5] | Activity [6]
1 | COc1cc([C@H](C)C#Cc2c(C)nc(N)nc2N)cc(OC)c1OC | 1.91 | 0.013 | – | – | – | –
2 | COc1cc(C(O)C#Cc2c(C)nc(N)nc2N)cc(OC)c1OC (stereo unspecified) | 141 | 9.1 | – | – | – | –
3 | COc1cc([C@@H](C)C#Cc2c(C)nc(N)nc2N)cc(OC)c1OC | 0.038 | 0.0014 | 0.41 | 0.49 | 0.41 | 0.49
4 | COc1cc(C(C)C#Cc2cnc(N)nc2N)cc(OC)c1OC (stereo unspecified) | – | 3.1 | – | – | – | –
5 | COc1cc(C(O)C#Cc2cnc(N)nc2N)cc(OC)c1OC (stereo unspecified) | 194 | – | – | – | – | –
6 | COc1cc(/C=C/c2cnc(N)nc2N)cc(OC)c1OC | > 1000 | – | – | – | – | –
7 | COc1cc(CC#Cc2c(C)nc(N)nc2N)cc(OC)c1OC | 10.2 | 0.88 | 0.29 | 0.35 | 0.29 | 0.35
8 | COc1cc(C(C)C#Cc2c(C)nc(N)nc2N)cc(OC)c1OC (stereo unspecified) | 0.169 | 0.12 | – | – | – | –
9 | COc1cc(Cc2cnc(N)nc2N)cc(OC)c1OC | – | – | 0.32 | 0.33 | – | –
10 | CN(Cc1cnc2nc(N)nc(N)c2n1)c1ccc(C(=O)N[C@@H](CCC(=O)O)C(=O)O)cc1 [METHOTREXATE] | 0.023 | – | 0.32 | 0.33 | – | –
11 | COc1cc(CCc2cnc(N)nc2N)cc(OC)c1OC | > 1000 | 90.2 | – | – | – | –
12 | COc1cc(C(C#Cc2cnc(N)nc2N)OC)cc(OC)c1OC (stereo unspecified) | 133 | 9.8 | – | – | – | –
13 | COc1cc(C(C#Cc2c(C)nc(N)nc2N)OC)cc(OC)c1OC (stereo unspecified) | 5 | 0.55 | – | – | – | –
14 | COc1cc(CC#Cc2cnc(N)nc2N)cc(OC)c1OC | 86.1 | 21.7 | – | – | 0.24 | 0.28
